Only some compounds are listed: those with a hit (about 8.9% of all), similar ones and a draw of the others.
bCat nuc transl = beta-catenin nuclear translocation modulation; HeLa beta-catenin nuclear translocation, immunofluorescence imaging; nuclear translocation activity, % at 5 µM; hit rate 0.3% among 190,000; AID 1665;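 active = nuclear translocation activity above 50% at 5 µM, with a well cell count of 50 or more; inconclusive = wells under 50 cells across six images, flagged as toxic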;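 note: per-cell ratio of nuclear to cytoplasmic median beta-catenin stain intensity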
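Read-out: Nuclear/cytoplasmic beta-catenin signal ratio, % activation | Assay system: Human HeLa cell line | Times: 24 h compound exposure at 37°C, 5% CO2 | Signal: Fluorescence imaging of beta-catenin antibody stain plus DAPI | Dosing: 5 µM primary, 0.02–20 µM confirmation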
HSV augment = increases HSV replication in cells. HSV replication augmentation in cells, fold increase. maximum fold increase. hit rate 0.005% among 220,000; in the data active = maximum fold increase above about 1.5; inconclusive = no clear call, values can overlap the other calls; tested in PC3 cells
L major viab = reduces viability of Leishmania major promastigotes. resazurin fluorescence viability. inhibition, % at 10 µM. hit rate 9% among 200,000. AID 1063; in the data active = inhibition above about 50%;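 note: promastigotes grown with compound for 44 hours at 28 °C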
MT stabilizer = microtubule stabilizers in HeLa cells | HeLa tubulin immunostaining HCS, 24 h; share of cells brighter than vehicle mean+2SD | % tubulin-high responders, % at 10 µM | hit rate 0.83% among 200,000 | AID 2205;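 active = plate Z-score above 3 for both tubulin-high and condensed-nucleus cell shares, with cell loss under 80%, at 10 µM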;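 note: anti alpha tubulin signal scored within the nucleus-defined area of each cell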
Dynein cargo inh = dynein cargo transport inhibition | 3617.4 mouse cells, GR-EGFP nuclear translocation imaging; test concentration mostly 20 µM; stimulated with dexamethasone, 1 µM; hits give low values | AID 1381 | hit rate 0.47% among 220,000 | z-score, hits read low;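 active = plate z-score of nuclear minus cytoplasmic receptor signal below a set negative limit, without overly bright fluorescence or cell loss, cut at about -3.5 in these data, passing the limit was not always enough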;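 note: z-score of nuclear minus cytoplasmic ring GR-EGFP intensity difference per well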
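Buffer or medium: tet-free, stripped-serum medium; Also added: dexamethasone, 1.0 µM final; Technique: high-content fluorescence imaging after fixation; Times: 48 h induction, 1 h compound, 30 min dex at 37 °C; Read-out: per-cell GR-EGFP intensity, nucleus versus surrounding cytoplasmic ring, well-averaged.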
Large screens that a line does not name were inactive.

O=c1[nH]n(-c2ccccc2)c(=O)c2ccccc12	none (no result: HSV augment)
COc1ccc(C2C(C#N)=C(/N=C/N3CCN(C)CC3)OC3=C2C(=O)CC(C)(C)C3)cc1 (centres undefined)	L major viab 100
NC1=NC2(CCCCC2)N=C(Nc2ccc(F)cc2F)N1	none
O=C(c1ccco1)N1CCN(CC(O)COc2ccc3oc4ccccc4c3c2)CC1 (centres undefined)	L major viab 85
O=C(c1cn(-c2ccccc2)nc1-c1cccs1)N1CCN(c2ccccn2)CC1	L major viab 57 (no result: bCat nuc transl)
CCC(C)NC(=O)CSc1ccc(Cl)cc1 (centres undefined)	none
CCOc1ccc(NC(=O)C2CCC(C)(C(=O)O)C2(C)C)cc1 (centres undefined)	none
O=C(c1cc(-c2ccccc2)on1)N1CCN(Cc2ccc3c(c2)OCO3)CC1	L major viab 90
CC1CCN(S(=O)(=O)c2ccc(NC(=O)Cc3cccs3)cc2)CC1	L major viab 89.2
CC(=O)OCCCNc1cc(Sc2nc3ccccc3s2)c2nonc2c1[N+](=O)[O-]	L major viab 65.0
CC(=O)c1c(C)[nH]c(C(=O)OCC(=O)c2c(N)n(C)c(=O)n(C)c2=O)c1C	none
CCN(CC)c1ccc(/C=N/NC(=O)c2cnccn2)cc1	MT stabilizer 23
O=C(Cn1nnc(-c2ccccc2)n1)N1CCN(S(=O)(=O)c2ccc(Cl)cc2)CC1	none
C=CCNC(=O)/C(C#N)=C/c1ccc2c(c1)OCCO2	none
CCOC(=O)C1CCCN(S(=O)(=O)c2ccc(OC)c3ccccc23)C1 (centres undefined)	MT stabilizer 11 (no result: bCat nuc transl)
Cc1cc(C(=O)N2CCN(c3ccccc3)CC2)c(C)o1	none
CCCCSc1nc(C)cc(SCC(=O)N/N=C/c2cccc(OC)c2O)n1	L major viab 99 (no result: HSV augment)
CC(C)NC(=O)C1CCN(C2CCN(Cc3nc(C(C)C)cs3)CC2)CC1	none
COCCN1Cc2cccc(C(=O)Nc3c(C)cc(C)cc3C)c2C1=O	L major viab 72
NNc1nc(-c2ccccc2)cc(-c2ccccc2O)n1	L major viab 89.4 (no result: bCat nuc transl)
O=C1C2C3C=CC(C2C(=O)N1c1nccs1)C1C(=O)N(c2nccs2)C(=O)C31 (centres undefined)	none
COc1ccccc1-n1cnc2cc(NC(=O)c3ccco3)ccc21	bCat nuc transl 62, MT stabilizer 52
Cc1ccc(-c2nnc(SCC(=O)N3CCOCC3)nc2-c2ccc(C)cc2)cc1	L major viab 98
CCN(CC)S(=O)(=O)c1cc(NC(=O)CN2CCN(c3ccccn3)CC2)ccc1C	none
CCCCCCCn1c(=N)n(CC(=O)c2ccco2)c2ccccc21	L major viab 100
Cc1ccc(N/C=C/C(=O)c2sc(-c3ccccc3)nc2C)cc1	MT stabilizer 51
CCNc1nc(NCC)nc(Oc2ccc(OCC)nn2)n1	none
CCN(CC)c1ccc(S(=O)(=O)Nc2cc(Cl)ccc2Cl)cc1NC(=S)NC(=O)C1CCCC1	L major viab 56 (no result: bCat nuc transl)
CC(=O)C1C(c2ccc([N+](=O)[O-])cc2)C2C(C)=NN=C2CC1(C)O (centres undefined)	none (no result: L major viab, MT stabilizer)
COCCSc1ccccc1C(=O)Nc1ccncc1	none
Cc1nn(C)c(Cl)c1CN1CCCC(CO)(Cc2cccc(Cl)c2)C1 (centres undefined)	L major viab 86
CNC(=O)c1ccsc1NC(=O)c1ccc(S(=O)(=O)N2CCCc3ccccc32)cc1	L major viab 99.7 (no result: HSV augment)
COc1cc(CCCN2C(=O)C(=O)NC[C@@H]2Cc2ccc(O)cc2)cc(OC)c1OC	none (no result: L major viab, MT stabilizer)
CCN1C(=O)/C(=C/c2nc3ccccc3c(=O)[nH]2)c2ccccc21	L major viab 99
Cc1ccccc1OCCC(=O)Nc1ccc(F)c(Cl)c1	L major viab 68.1
COc1cc(/C=C2\COC/C(=C\c3cc(OC)c(OC)c(OC)c3)C2=O)cc(OC)c1OC	Dynein cargo inh -6.6 (no result: L major viab, MT stabilizer)
COCCCNCCCCSc1ccc(Cl)cc1	L major viab 95
CCCC(=O)NNC(=O)Nc1ccccc1	none
CN(C(=O)COC(=O)c1cc([N+](=O)[O-])ccc1Sc1ccccc1)C1CCS(=O)(=O)C1 (centres undefined)	L major viab 100
Cn1c(=O)c(=O)n(C)c2cc(S(=O)(=O)N3CCc4ccccc43)ccc21	L major viab 52
COc1ccc(C(=O)N/N=C/c2ccc(SC)cc2)cc1	none (no result: bCat nuc transl)
COc1ccc(S(=O)(=O)N2CCCCC2)cc1NC(=S)Nc1ccccc1	L major viab 84
Cc1ccc(/C=N\Nc2nc3ccc(Cl)cc3[nH]2)o1	L major viab 99
Cc1ccc(NC(=O)c2cc(NC(=O)c3ccco3)ccc2N2CCOCC2)cc1	none (no result: bCat nuc transl)
Nc1cnn(C2CCCO2)c(=O)n1 (centres undefined)	none
CC(C)CN1C(=O)C(=Nc2cccnc2)c2ccccc21	L major viab 82
Cc1cc(C(=O)NCCC2=CCCCC2)ccc1[N+](=O)[O-]	none
CCN(CC)S(=O)(=O)c1ccc(N2CCOCC2)c(NS(=O)(=O)c2cc(C(C)(C)C)ccc2C)c1	L major viab 93.4
COc1ccc(C(NC(=O)c2ccccc2F)NC(=O)c2ccccc2F)cc1	none
O=c1c2sccc2nc(SCc2cc(=O)n3cc(Br)ccc3n2)n1Cc1ccccn1	L major viab 54.6
Fc1ccc(NC(=S)NC2CC3CCCC(C2)N3Cc2cccs2)cc1 (centres undefined)	L major viab 94
Cc1ccc2[nH]c(-c3ccccc3)c(CN(C)C)c(=O)c2c1	none
CC(=O)c1cccc(NC(=S)NCCC2=CCCCC2)c1	none (no result: Dynein cargo inh)
Fc1ccc2c(c1)C(c1ccncc1)=NNC(c1ccc(Br)cc1)=N2	none
COc1cc(N)ccc1NC(=O)c1cccs1	L major viab 73 (no result: bCat nuc transl)
COc1ccc(NC(=S)NCCc2ccccc2)c(OC)c1	none
CCN(CC)S(=O)(=O)c1ccc(N2CCOCC2)c(NC(=O)CC23CC4CC(CC(Br)(C4)C2)C3)c1	L major viab 50.8
CCOC(=O)N1CCN(C(=O)c2ccccc2NC(=O)c2ccc(C(C)(C)C)cc2)CC1	L major viab 74 (no result: bCat nuc transl)
CC(C)(C)C1CCc2c(C(=O)N/N=C/c3cccs3)csc2C1 (centres undefined)	L major viab 96
CC1CN(CC(O)COC(c2ccc(Cl)cc2)c2ccc(Cl)cc2)CC(C)O1 (centres undefined)	L major viab 67
COc1cc2c(cc1NC(=O)CN1CCN(S(=O)(=O)c3ccc(C)cc3)CC1)oc1ccccc12	none (no result: HSV augment)
